Values after ≈ are worked out from the molar mass of the structure shown.
Tests used:
[1] = system: Candida albicans; assay: Antifungal activity against Candida albicans ATCC 10231 after 24 hrs by microdilution susceptibility assay; type: functional; settings: ATCC 10231, 24 h
Method in brief: (§1)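 Broth microdilution in Mueller Hinton Broth, compounds from DMSO stocks diluted serially; inocula standardized to 10^6 CFU/mL (McFarland 0.5) from overnight MHB cultures. Plates held 37 °C for 24 h; MIC taken as first well without turbidity, aided by 1% tetrazolium violet added for 3 h at 37 °C. Ketoconazole reference.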

[2] = system: A549; assay: Cytotoxicity against human A549 cells after 24 hrs by XTT assay; type: functional, cell-based; settings: A549, 24 h
Method in brief: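 A549 cells in RPMI 1640 with 10% fetal calf serum, penicillin/streptomycin, 37 °C, 5% CO2; 20,000 cells/well seeded, after 24 h exposed to compounds at 0.00316 µM-10 mM for 24 h. XTT mitochondrial activity read at 480 nm (reference 680 nm) after 3 h; % inhibition per concentration, IC50 by non-linear regression.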

[3] = system: NIH3T3; assay: Cytotoxicity against mouse NIH/3T3 cells after 24 hrs by XTT assay; type: cell-based; settings: NIH3T3, 24 h
Method in brief: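 Mouse NIH3T3 fibroblasts grown in DMEM with fetal calf serum, penicillin/streptomycin, 37 °C, 5% CO2; 20,000 cells/well, treated after 24 h with 0.00316 µM-10 mM compound for 24 h. Viability via XTT (3 h, OD 480 nm, reference 680 nm); % inhibition computed and IC50 fitted by non-linear regression.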

[4] = system: Candida albicans; assay: Antifungal activity against Candida albicans clinical isolate after 24 hrs by microdilution susceptibility assay; type: functional; method in brief: as §1
[5] = system: Pichia kudriavzevii; assay: Antifungal activity against Candida krusei NRRL Y-7179 after 24 hrs by microdilution susceptibility assay; type: functional; settings: NRRL Y-7179, 24 h; method in brief: as §1
[6] = system: Candida parapsilosis; assay: Antifungal activity against Candida parapsilosis NRRL Y-12696 after 24 hrs by microdilution susceptibility assay; type: functional; settings: Lodderomyces parapsilosis, NRRL Y-12696, 24 h; method in brief: as §1
[7] = system: Nakaseomyces glabratus; assay: Antifungal activity against Candida glabrata Osmangazi University clinical isolate after 24 hrs by microdilution susceptibility assay; type: functional; method in brief: as §1
[8] = system: Nakaseomyces glabratus; assay: Antifungal activity against Candida glabrata Anadolu University clinical isolate after 24 hrs by microdilution susceptibility assay; type: functional; method in brief: as §1
[9] = system: Cyberlindnera jadinii; assay: Antifungal activity against Candida utilis NRRL Y-900 after 24 hrs by microdilution susceptibility assay; type: functional; settings: Williopsis jadinii, NRRL Y-900, 24 h; method in brief: as §1
[10] = system: Candida albicans; assay: Antifungal activity against Candida albicans ATCC 90028 after 24 hrs by microdilution susceptibility assay; type: functional; settings: ATCC 90028, 24 h; method in brief: as §1

| SMILES | MIC [1] [µg/mL] | MIC [4] [µg/mL] | MIC [5] [µg/mL] | MIC [6] [µg/mL] | MIC [7] [µg/mL] | MIC [8] [µg/mL] | MIC [9] [µg/mL] | MIC [10] [µg/mL] | IC50 [2] [mM] | IC50 [3] [mM] |
| --- | --- | --- | --- | --- | --- | --- | --- | --- | --- | --- |
| CC(=O)N1CCN(c2ccc(OCC3COC(Cn4ccnc4)(c4ccc(Cl)cc4Cl)O3)cc2)CC1 (stereo not drawn) [KETOCONAZOLE] | 15 (≈ 0.0282 mM) | 3 (≈ 0.00565 mM) | 3 (≈ 0.00565 mM) | 3 (≈ 0.00565 mM) | 15 (≈ 0.0282 mM) | 1 (≈ 0.00188 mM) | 15 (≈ 0.0282 mM) | 31 (≈ 0.0583 mM) |  |  |
| Cn1nnnc1SCC(=O)N/N=C/c1ccc(F)cc1 | > 8000 | > 8000 | > 8000 | > 8000 | > 8000 | > 8000 | > 8000 | > 8000 | 3.16 | 10 |
| C/C(=N\NC(=O)CSc1nnnn1C)c1cc(Cl)ccc1Cl | > 8000 | > 8000 | > 8000 | > 8000 | > 8000 | > 8000 | > 8000 | > 8000 | 1.5 | 1 |
| C/C(=N\NC(=O)CSc1nnnn1C)c1ccc(Cl)cc1Cl | > 8000 | > 8000 | > 8000 | > 8000 | > 8000 | > 8000 | > 8000 | > 8000 | 0.8 | 1 |
| Cn1nnnc1SCC(=O)N/N=C/c1ccc([N+](=O)[O-])cc1 | > 8000 | > 8000 | > 8000 | > 8000 | > 8000 | > 8000 | > 8000 | > 8000 | 0.632 | 9.3 |
| Cn1nnnc1SCC(=O)N/N=C/c1cccc(Cl)c1Cl | > 8000 | > 8000 | > 8000 | > 8000 | > 8000 | > 8000 | > 8000 | > 8000 | 0.632 | 0.52 |
| Cn1nnnc1SCC(=O)N/N=C/c1ccc(Br)cc1 | > 8000 | > 8000 | > 8000 | > 8000 | > 8000 | > 8000 | > 8000 | > 8000 | > 10 | 10 |
| Cn1nnnc1SCC(=O)N/N=C/c1ccc(Cl)cc1 | > 8000 | > 8000 | > 8000 | > 8000 | > 8000 | > 8000 | > 8000 | > 8000 | 0.1 | 2.1 |
| C/C(=N\NC(=O)CSc1nnnn1C)c1cccc(Cl)c1 | > 8000 | > 8000 | > 8000 | > 8000 | > 8000 | > 8000 | > 8000 | > 8000 | > 10 | 3.4 |
| Cn1nnnc1SCC(=O)N/N=C/c1ccccc1O | > 8000 | > 8000 | > 8000 | > 8000 | > 8000 | > 8000 | > 8000 | > 8000 | > 10 | > 10 |
| Cn1nnnc1SCC(=O)N/N=C/c1ccccc1Br | > 8000 | > 8000 | > 8000 | > 8000 | > 8000 | > 8000 | > 8000 | > 8000 | 2 | 0.02 |
| Cn1nnnc1SCC(=O)N/N=C/c1ccccc1Cl | > 8000 | > 8000 | > 8000 | > 8000 | > 8000 | > 8000 | > 8000 | > 8000 | 6.32 | > 10 |

Second part, led by results:

| MIC [1] [µg/mL] | MIC [4] [µg/mL] | MIC [5] [µg/mL] | MIC [6] [µg/mL] | MIC [7] [µg/mL] | MIC [8] [µg/mL] | MIC [9] [µg/mL] | MIC [10] [µg/mL] | SMILES | IC50 [2] [mM] | IC50 [3] [mM] |
| --- | --- | --- | --- | --- | --- | --- | --- | --- | --- | --- |
| > 8000 | > 8000 | > 8000 | > 8000 | > 8000 | > 8000 | > 8000 | > 8000 | COc1ccccc1/C=N/NC(=O)CSc1nnnn1C | 7 | 3.16 |
| > 8000 | > 8000 | > 8000 | > 8000 | > 8000 | > 8000 | > 8000 | > 8000 | Cc1cccc(/C=N/NC(=O)CSc2nnnn2C)c1 | 2 | 6.25 |
| > 8000 | > 8000 | > 8000 | > 8000 | > 8000 | > 8000 | > 8000 | > 8000 | Cn1nnnc1SCC(=O)N/N=C/c1ccc(Cl)cc1Cl | 0.5 | 2.14 |
| > 8000 | > 8000 | > 8000 | > 8000 | > 8000 | > 8000 | > 8000 | > 8000 | Cn1nnnc1SCC(=O)N/N=C/c1ccccc1 | 3.16 | 9.7 |
| > 8000 | > 8000 | > 8000 | > 8000 | > 8000 | > 8000 | > 8000 | > 8000 | C/C(=N\NC(=O)CSc1nnnn1C)c1ccc(Cl)cc1 | 6 | 0.1 |
| > 8000 | > 8000 | > 8000 | > 8000 | > 8000 | > 8000 | > 8000 | > 8000 | C/C(=N\NC(=O)CSc1nnnn1C)c1ccccc1Cl | 6.32 | 6 |
| > 8000 | > 8000 | > 8000 | > 8000 | > 8000 | > 8000 | > 8000 | > 8000 | Cc1ccc(/C=N/NC(=O)CSc2nnnn2C)cc1 | 3.16 | 3.16 |
| > 8000 | > 8000 | > 8000 | > 8000 | > 8000 | > 8000 | > 8000 | > 8000 | COc1cccc(/C=N/NC(=O)CSc2nnnn2C)c1 | > 10 | 0.6 |
| > 8000 | > 8000 | > 8000 | > 8000 | > 8000 | > 8000 | > 8000 | > 8000 | Cn1nnnc1SCC(=O)N/N=C/c1cccc(Br)c1 | 0.6 | 0.316 |
| > 8000 | > 8000 | > 8000 | > 8000 | > 8000 | > 8000 | > 8000 | > 8000 | Cn1nnnc1SCC(=O)N/N=C/c1ccc(C(F)(F)F)cc1 | 6.32 | > 10 |
| > 8000 | > 8000 | > 8000 | > 8000 | > 8000 | > 8000 | > 8000 | > 8000 | Cn1nnnc1SCC(=O)N/N=C/c1c(Cl)cccc1Cl | 1 | > 10 |
| > 8000 | > 8000 | > 8000 | > 8000 | > 8000 | > 8000 | > 8000 | > 8000 | Cn1nnnc1SCC(=O)N/N=C/c1cccc(O)c1 | 4.5 | 3.16 |
| > 8000 | > 8000 | > 8000 | > 8000 | > 8000 | > 8000 | > 8000 | > 8000 | Cn1nnnc1SCC(=O)N/N=C/c1cccc(Cl)c1 | 7.5 | 7.5 |
| > 8000 | > 8000 | > 8000 | > 8000 | > 8000 | > 8000 | > 8000 | > 8000 | Cn1nnnc1SCC(=O)N/N=C/c1cccc(F)c1 | 6.32 | 6.32 |
| > 8000 | > 8000 | > 8000 | > 8000 | > 8000 | > 8000 | > 8000 | > 8000 | Cc1ccccc1/C=N/NC(=O)CSc1nnnn1C | > 10 | 6.32 |
| > 8000 | > 8000 | > 8000 | > 8000 | > 8000 | > 8000 | > 8000 | > 8000 | CC(C)c1ccc(/C=N/NC(=O)CSc2nnnn2C)cc1 | 0.4 | 1.2 |
| > 8000 | > 8000 | > 8000 | > 8000 | > 8000 | > 8000 | > 8000 | > 8000 | Cn1nnnc1SCC(=O)N/N=C/c1cccc([N+](=O)[O-])c1 | > 10 | 2 |

From ChEMBL document CHEMBL2203123, “Synthesis and biological evaluation of some hydrazone derivatives as new anticandidal and anticancer agents” (Eur J Med Chem, 2012)
